Screening results deposited in PubChem by several laboratories.
Rows were chosen to be rich in hits. Some 1.3% of all compounds tested hit in one or more screens of this group.
MT1-MMP act inh: blocks activation of human MT1-MMP | P50281 | HT1080 RFP-PRO-GFP cells, GFP/RFP ratio fluorescence, overnight; percent of plate control window, DMSO zero | GFP/RFP ratio change, % at 20 µM | 360,000 compounds, 0.061% hits;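 active = GFP/RFP ratio change of at least 30% with cell ATP level not reduced by more than half and red fluorescence within 50% of control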
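Assay system: RFP-PRO-GFP reporter HT1080 cells; read-out basis: GFP/RFP fluorescence ratio; benchmarks: DMSO wells and RFP-L50D-GFP cells; doses: 20 µM single dose, 1% DMSO; schedule: overnight cell settling, then overnight compound exposure, 37 °C, 5% CO2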
TMEM16A inh: mouse TMEM16A channel inhibition, primary screen; AID 588511; Q8BHY3; 310,000 compounds, 1.2% hits; normalized B-score (activity score, 25-100; higher = stronger inhibition) at 10 µM; HEK293 TMEM16A/YFP iodide influx fluorescence, ionomycin;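 active = ratio plate-corrected score three or more library SD toward inhibition, starting fluorescence score within five deviations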;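 note: score derived from kinetic fluorescence span divided by baseline fluorescence per well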
Target sequence (Q8BHY3 whole entry, looked up): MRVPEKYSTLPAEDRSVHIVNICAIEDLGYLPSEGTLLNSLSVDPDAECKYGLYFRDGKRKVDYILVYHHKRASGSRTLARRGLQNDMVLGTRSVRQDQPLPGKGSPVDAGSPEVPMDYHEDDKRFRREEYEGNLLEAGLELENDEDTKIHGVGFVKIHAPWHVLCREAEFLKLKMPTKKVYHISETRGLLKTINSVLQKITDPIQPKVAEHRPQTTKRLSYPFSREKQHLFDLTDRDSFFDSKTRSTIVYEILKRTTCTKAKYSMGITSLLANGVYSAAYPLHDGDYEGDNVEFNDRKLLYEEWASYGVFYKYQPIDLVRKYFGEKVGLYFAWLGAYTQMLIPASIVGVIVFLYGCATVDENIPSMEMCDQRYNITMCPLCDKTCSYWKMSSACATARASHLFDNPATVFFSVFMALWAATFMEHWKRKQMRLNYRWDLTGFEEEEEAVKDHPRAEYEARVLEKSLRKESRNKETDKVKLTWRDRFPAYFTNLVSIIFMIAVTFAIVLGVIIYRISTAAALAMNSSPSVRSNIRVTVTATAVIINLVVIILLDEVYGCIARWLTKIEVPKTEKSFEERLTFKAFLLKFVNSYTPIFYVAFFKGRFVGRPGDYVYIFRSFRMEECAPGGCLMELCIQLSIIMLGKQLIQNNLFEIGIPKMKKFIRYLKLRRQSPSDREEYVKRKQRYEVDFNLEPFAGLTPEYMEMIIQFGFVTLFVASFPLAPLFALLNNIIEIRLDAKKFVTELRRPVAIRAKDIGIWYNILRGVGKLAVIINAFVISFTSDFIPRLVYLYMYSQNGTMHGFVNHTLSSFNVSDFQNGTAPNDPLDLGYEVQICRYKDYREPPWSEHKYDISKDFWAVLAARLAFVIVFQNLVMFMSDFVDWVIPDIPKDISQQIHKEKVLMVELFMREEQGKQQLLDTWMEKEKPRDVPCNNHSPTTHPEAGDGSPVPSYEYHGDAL
ANO1 activ: activators or potentiators of mouse TMEM16A chloride channel; 340,000 compounds, 0.3% hits; AID 623877; HEK293 TMEM16A/YFP-H148Q/I152L, iodide quench fluorescence; stronger effect = lower value; B-score at 10 µM;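 active = fluorescence-ratio B-score plate-corrected deviation score at least 3 library SD below zero, with starting fluorescence score within 5 deviations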;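 note: channel opened by trigger with iodide after compound preincubation; score built on the fluorescence ratio of max minus min over baseline; more negative score means more quench and so TMEM16A activation or potentiation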
DAGLB inhibitor: blocks human DAGLB lipase activity; Q8NCG7; HEK293T DAGLB membrane lysate, EnzChek fluorogenic substrate; inhibition, % at 5.17 µM; 340,000 compounds, 0.059% hits; in the data active = inhibition above about 34%;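 note: 0% = enzyme with vehicle and 100% = wells lacking enzyme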
Starred values were filed as active, the others as inactive; i = inactive; · = no result shown.

SMILES	MT1-MMP act inh	TMEM16A inh	ANO1 activ	DAGLB inhibitor
COc1ccc(Cc2nnc(NC(=O)CSc3ccc(C)cc3)s2)cc1OC	-1	i	i	1
Nc1ccccc1C(=O)N1O[C@@H]2C=C[C@H]1CC2	3	·	i	-2
C/C(=C\C(=O)c1ccccc1)Nc1ccc(Br)c(Cl)c1	-1	25*	i	-1
C=C1C(=O)C23CCC4C(C)(C(=O)OC)CCCC4(C)C2CCC1(O)C3 (stereo not given)	-7	·	-8.6*	8
Cc1cc(C)c(C#N)c(SCc2ccccc2F)n1	-1	25*	i	-5
O=C(NC1CCCCCCC1O)c1ccccc1 (stereo not given)	1	·	i	-1
CCc1ccc2c(c1)C(=O)CCC2	3	·	i	-1
O=C(O)CC(C(=O)O)N1C(=O)/C(=C/c2ccc(-c3nc4ccccc4s3)o2)SC1=S (stereo not given)	-13	i	-7.7*	4
COC(=O)Cn1cc(C(=O)OC)cc(Br)c1=O	0	25*	i	-2
COc1c(CC=C(C)C)cc(C2CC(=O)c3c(O)cc(O)cc3O2)cc1CC=C(C)C (stereo not given)	-13	i	i	-13
COc1ccccc1C(=O)NC(=O)COC(=O)CNC(=O)c1ccccc1F	-2	·	i	-2
CCOc1ccc(OCC(=O)OCc2cc(=O)n3cc(Br)ccc3n2)cc1	1	·	-10*	-4
O=C(C1=C[C@@H](c2ccc(Br)cc2)C[C@@H](OCCCCO)O1)N1CCOCC1	-1	i	i	-2
C/C(=C\C(=O)c1ccc(Br)cc1)NCc1ccc2c(c1)OCO2	6	100*	i	-5
COCCNC(=O)C1CCCN(C(=O)COc2ccc(C(C)(C)C)cc2)CC1 (stereo not given)	3	·	·	·
FC(F)(F)c1cccc(N2CCN(C(=S)NCC3CCCO3)CC2)c1 (stereo not given)	1	25*	i	-11
COc1ccccc1N1CCN(CCNC(=O)Nc2cccc(C)c2C)CC1	5	25*	i	-3
CC(=O)Nc1ccc(NC(=O)C(C)OC(=O)c2ccc3c(c2)OCCO3)cc1 (stereo not given)	-3	i	i	3
O=C1CC2(CCCC2)CC(=O)N1c1ccccc1	-1	i	i	-1
NC(=O)c1ncn([C@@H]2O[C@H](CNCc3ccc(-c4cc(C(F)(F)F)ccc4Cl)o3)[C@@H](O)[C@H]2O)n1	1	·	·	-2
NNC(=O)CNC(=O)Nc1n[nH]c(=S)s1	1	·	·	·
Cc1ccc(C(C)C)c(OCC(=O)NCC(c2cccs2)N2CCOCC2)c1 (stereo not given)	-6	100*	i	-9
CCSc1nnc(NC(=O)c2cccc(S(=O)(=O)N(C)c3ccc(C)cc3)c2)s1	2	25*	i	4
CCCOC(=O)c1ccc(Oc2c(-c3ccc(O)cc3O)n[nH]c2C)cc1	4	25*	i	-3
CCOC(=O)[C@]12CCC=C1N(Cc1ccccc1)C(=O)[C@H](CC(=O)NCC13CC4CC(CC(C4)C1)C3)C2	-1	·	·	·
SMILES	MT1-MMP act inh	TMEM16A inh	ANO1 activ	DAGLB inhibitor
C[n+]1c(-c2ccccc2)cc2c(=Cc3ccccc3)c3ccccc3n21	69	·	-10*	4
O=C(C(=O)N1CCN(c2ccccc2)CC1)c1ccccc1	-1	·	·	·
O=C(Nc1cccnc1)c1ccc(Oc2ccccc2)cc1	8	25*	i	-2
CCOc1ccc(-n2c(C)cc(/C=C3/C(=N)N4C(=NC3=O)SN=C4S(C)(=O)=O)c2C)cc1	-1	i	-6.3*	6
COCCNC(=S)N(CCc1c(C)[nH]c2ccc(Cl)cc12)Cc1cccs1	-2	100*	i	-2
COc1ccc(N=Cc2ccccc2O)cc1	3	·	i	0
O=C(c1ccc(-c2ccccc2)cc1)C1CCCN(Cc2ccncc2)C1 (stereo not given)	-17	100*	i	-2
O=C(CCSCc1ccccc1Cl)NCc1ccco1	-2	i	i	-5
Cn1cnc(S(=O)(=O)N2CCCCC2c2cc(C(=O)Nc3cccc4c3CCCC4)no2)c1 (stereo not given)	2	·	·	·
N#C/C(=N\Nc1ccc(S(=O)(=O)N2CCOCC2)cc1)C(N)=S	5	i	i	6
CC1CC(C)CN(C(=O)CN2C(=O)NC3(CCCCCC3)C2=O)C1 (stereo not given)	3	·	i	-1
CC(NC(=O)c1cc2cc(Br)ccc2oc1=N)c1ccccc1 (stereo not given)	-1	25*	i	-1
CCSc1nsc(NC(=O)Nc2cccc(F)c2)n1	-9	100*	i	-4
CC[C@H](C)[C@H]1O[C@]2(CC[C@@H]1C)C[C@@H]1C[C@@H](CC=C(C)[C@@H](O[C@H]3C[C@H](OC)[C@@H](O[C@H]4C[C@H](OC)[C@@H](O)[C@H](C)O4)[C@H](C)O3)[C@@H](C)C=CC=C3CO[C@@H]4[C@H](O)C(C)=C[C@@H](C(=O)O1)[C@]34O)O2	-23	25*	i	3
Cc1ccc(NC(=S)NC(=O)C2CCCC2)c(Br)c1	-3	·	i	-7
Cn1nc(C(C)(C)C)c([N+](=O)[O-])c1C(=O)NC1CCCCC1	3	i	i	0
CCCCN1C(=O)C(CC(=O)NCCCN(C)C)CC(C(=O)N(C(C)C)C(C)C)=C1C (stereo not given)	9	·	·	·
CC(C)C[C@H]1CN=C(Nc2ccccc2)N1CC1CCC(C(C)(C)C)CC1 (stereo not given in full)	-5	100*	i	3
O=C(NCCCNC(=O)c1cccs1)c1cccs1	-1	i	-12*	0
O=S(=O)(N/N=C/c1ccc(F)cc1)c1ccccc1	-3	25*	i	-1
C[C@H](CO)N1C[C@H](C)[C@@H](CN(C)C(=O)NC2CCCCC2)Oc2ccc(NC(=O)Nc3ccc(C(F)(F)F)cc3)cc2C1=O	20	·	-5*	3
O=C(COC(=O)C1CC2C=CC1C2)Nc1cccc(S(=O)(=O)N2CCCCCC2)c1 (stereo not given)	0	100*	i	-7
COc1cc(/C=C2/CC/C(=C/c3ccc(O)c(OC)c3)C2=O)ccc1O	9	i	-13*	-1
CC(C)=CCc1c(-c2ccc(O)cc2O)oc2c3c(cc(O)c2c1=O)OC(C)(C)C=C3	·	25*	·	·
COCCSc1ccccc1C(=O)NCC1CCCO1 (stereo not given)	7	i	i	-2
SMILES	MT1-MMP act inh	TMEM16A inh	ANO1 activ	DAGLB inhibitor
CCC(c1nc2ccccc2[nH]1)N(CCCn1ccnc1)C(=O)c1ccc(C(F)(F)F)cc1 (stereo not given)	-2	·	·	·
COc1ccc(OC)c(C2=Nn3c(nnc3-c3cccc(OC(C)C)c3)SC2)c1	-11	i	-5*	-2
O=C(Nc1ccc(C(F)(F)F)cc1)c1ccccc1-n1cnnn1	2	·	i	-1
N#C/C(=N\Nc1ccccc1)C(N)=S	2	i	-16*	-1
CC(C)CN1C(=S)SC(C)(C)C1n1oc(=O)n(-c2ccccc2)c1=O (stereo not given)	-3	i	i	-6
Cc1ccc(C2=NN(Cc3nnc(-c4ccccc4)o3)C(=O)SC2)cc1	1	25*	i	-3
